CendR NRP1 mod: modulators of CendR peptide binding to human neuropilin-1. O14786. FAM-RPARPAR peptide binding to NRP-1, fluorescence polarization. inhibition, % at 25 µM. 0.85% of 360,000 active;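 active = inhibition or corrected inhibition above about 18%, plus a signal ratio from 0.5 to 1.5, limit read from the data, passing the limit was not always enough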
Target sequence (O14786 whole entry, looked up): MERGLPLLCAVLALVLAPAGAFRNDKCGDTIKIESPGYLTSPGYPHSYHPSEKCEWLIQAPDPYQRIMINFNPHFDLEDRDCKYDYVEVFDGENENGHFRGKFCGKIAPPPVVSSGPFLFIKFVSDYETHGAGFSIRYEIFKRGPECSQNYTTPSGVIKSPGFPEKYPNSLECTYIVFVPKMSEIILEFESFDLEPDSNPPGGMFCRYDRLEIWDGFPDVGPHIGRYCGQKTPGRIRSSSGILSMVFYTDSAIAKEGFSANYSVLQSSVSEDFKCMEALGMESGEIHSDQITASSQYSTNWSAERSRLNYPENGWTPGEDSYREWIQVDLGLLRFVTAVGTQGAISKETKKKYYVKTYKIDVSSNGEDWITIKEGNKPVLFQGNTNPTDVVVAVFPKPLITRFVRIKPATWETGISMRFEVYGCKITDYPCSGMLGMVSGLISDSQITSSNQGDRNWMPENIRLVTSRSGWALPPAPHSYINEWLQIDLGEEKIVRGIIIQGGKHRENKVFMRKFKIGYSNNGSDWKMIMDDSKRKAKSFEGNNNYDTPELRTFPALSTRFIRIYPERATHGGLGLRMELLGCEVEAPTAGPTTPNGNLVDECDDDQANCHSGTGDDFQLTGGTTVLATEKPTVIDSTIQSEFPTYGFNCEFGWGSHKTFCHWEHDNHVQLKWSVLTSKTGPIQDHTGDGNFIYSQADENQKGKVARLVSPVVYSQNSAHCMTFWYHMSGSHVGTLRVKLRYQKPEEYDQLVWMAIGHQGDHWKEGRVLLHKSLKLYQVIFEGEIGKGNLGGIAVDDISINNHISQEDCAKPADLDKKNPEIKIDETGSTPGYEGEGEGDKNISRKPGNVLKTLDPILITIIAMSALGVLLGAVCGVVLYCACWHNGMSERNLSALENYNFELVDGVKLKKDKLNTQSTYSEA
CR mimetic SO: caloric restriction mimetics inhibiting age-related superoxide in yeast; S. cerevisiae aged cells, superoxide DHE fluorescence; active compounds read low; superoxide response (% of plate mean), % at 10 µM; 0.18% of 330,000 active; AID 2690;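 active = superoxide response under a set limit, about three screen SD below normal, cut at about 65% in these data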;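 note: yeast aged for seven days with compound at 30 °C before DHE staining; 100% = average MFI of all compound-treated wells on the plate with controls excluded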
AI-2 QS mod: modulators of Vibrio harveyi AI-2 quorum sensing system; Vibrio harveyi JMH597 AI-2 luminescence/OD600 ratio, 9 h; active compounds read low; strain lacks LuxN and CqsS sensors; 0 = neutral-control median; 0.4% of 300,000 active; activity change, % at 7.5 µM; AID 2094; in the data active = activity change below about -75%, passing the limit was not always enough; inconclusive = no clear call, values can overlap the other calls;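 note: luminescence divided by OD600 gain over 9 h not by final OD600 alone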
T cruzi repl: T. cruzi replication inhibition | T. cruzi beta-gal in NIH3T3, luminescence, 90 h | inhibition, % (no concentration beside the values) | 1.4% of 300,000 active;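 active = mean inhibition across valid replicates above about 55%, limit read from the data; inconclusive = mean below that limit but half or more replicates reach it; inactive = mean below it, under half of replicates reach it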;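 note: signal also drops with host cell toxicity which is not excluded here; 0% = plate median of DMSO wells and 100% = zero luminescence signal; higher percent means less beta-gal luminescence so fewer parasites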
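System: NIH/3T3 fibroblasts plus reporter T. cruzi. Medium: DMEM plus 2% FBS. Probe or stimulus: 5000 reporter trypomastigotes per well. Compound: single 50 nL compound addition per well in DMSO. Incubation: co-culture of at least 90 h after 3 h attachment. Detection: GalScreen β-gal luminescence, detergent lysis, 60 min. Evaluation: parasite load inhibition, %.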
HIF activator: HIF pathway transcriptional activation | 0.32% of 300,000 active | activation, % at 7.5 µM (by protocol) | U2OS HRE-luciferase reporter, luminescence; normalized: DMSO 0%, desferrioxamine 100% | AID 1910;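 active = mean activation of at least 10% of the iron chelator positive control signal, with at least half of replicates also reaching 10%; inconclusive = mean and replicate majority disagree about reaching 10%; inactive = mean and most replicates under 10%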
V-ATPase pHluor: yeast V-ATPase proton transport regulation by pHLuorin; 0.37% of 350,000 active; S. cerevisiae, pHLuorin cytosolic pH fluorescence; response, % at 10 µM; in the data active = response mostly above about 7.3%, no sharp cut-off; inactive = mostly below about 5.4%; note: actives read high
* = called active by the depositor; u = inconclusive; x = no result given. Rows were chosen to be rich in hits. Some 3% of all compounds tested hit in one or more screens of this group.

SMILES	CendR NRP1 mod	CR mimetic SO	AI-2 QS mod	T cruzi repl	HIF activator	V-ATPase pHluor
Cc1ccc(/C=C/c2ccc3cccc(O)c3n2)s1	-24	102	13	5	4	0
COc1ccc2[nH]cc(C(=O)CCl)c2c1	-10	96	23	61*	4	4
CCCCN1/C(=C/c2cccc[n+]2C)Sc2cc(NC(C)=O)ccc21	3	118	1	13	-2	0
COc1ccc(NC(=O)/C(=C\c2cccs2)NC(=O)c2ccco2)cc1	6	84	11	15	0	-2
CN1CCN(NC(=O)c2cn(-c3ccccc3)nc2-c2cccc(Br)c2)CC1	11	99	18	56*	-1	2
O=C(N/N=C/c1c(O)ccc2ccccc12)c1ccc[n+](CCO)c1	-21	115	10	9	0	3
COC(C[C@H]1O[C@H]1[C@@H](O)[C@@H](C)OCc1ccccc1)OC	20*	x	1	-18	0	0
Cc1cc(OCCCn2ccnc2)cc(C)c1Cl	20	88	19	59*	-1	3
Cc1ccc(S(=O)(=O)N2CCCCC2)cc1NC(=O)COC(=O)c1ccc2c(c1)OCO2	8	109	8	6	0	18*
COc1ccc(CCNC(=O)c2cc(-c3cccs3)on2)cc1OC	4	98	8	9	16*	3
COc1ccc(/C=C2\SC(=S)N(CCCC(=O)N3CCN(C)CC3)C2=O)cc1	13	106	x	60*	0	-2
COc1ccc(-c2cccc(-c3cc(=O)oc4cc(OC)cc(OC)c34)c2)cc1	-10	115	x	x	x	-1
CC(C)OC(=O)c1ccccc1C(=O)c1ccc(N)c([N+](=O)[O-])c1	7	95	-2	-11	0	1
O=C(C1=C[C@H](c2ccc(C(F)(F)F)cc2)C[C@H](OCc2ccc(CO)cc2)O1)N1CCN(Cc2ccc3c(c2)OCO3)CC1	19	98	19	65*	0	0
CN1C(=O)/C(=N\OC(=O)c2ccccc2Cl)c2ccccc21	-1	85	28	-26	0	4
COc1ccc2c(c1)cc(C(=O)N[C@@H](Cc1ccccc1)C(=O)N[C@@H](C)C(=O)O)n2C	4	106	25	2	-1	1
CC(C)(C)c1cc[n+](-c2[nH]c(=O)sc2/C=N/N=C(\[O-])c2cccnc2)cc1	9	103	0	8	0	1
COc1ccc(CNC(=O)CC(C)c2ccccc2)cc1 (stereo unspecified)	1	96	-60	-12	0	3
Nc1ccc2nc(SCC(=O)N3CCOCC3)sc2c1	-1	114	27	-5	0	4
Oc1ccccc1Nc1nc(NCc2ccccc2)c2ccccc2n1	4	110	22	40	-5	-3
CN(C)CCCn1c(-c2ccccc2)nc(=S)c2c1CCCC2	-7	99	12	59*	0	4
S=C(NCC1CCCO1)Nc1ccccc1 (stereo unspecified)	21*	100	20	-9	0	-2
O=C(c1cccc(NS(=O)(=O)c2ccccc2)c1)N1CCCC1	5	103	-17	-7	0	-2
CCS(=O)(=O)c1ncc(Cl)c(C(=O)Nc2ccccc2OC)n1	10	89	22	-19	-10	1
NC(=O)[C@@H]1CCCN1C(=O)c1ccc2nc(Cc3ccccc3F)oc2c1	-6	78	16	0	1	4
SMILES	CendR NRP1 mod	CR mimetic SO	AI-2 QS mod	T cruzi repl	HIF activator	V-ATPase pHluor
CCCC12CN(C(=O)c3ccc([N+](=O)[O-])cc3)CC(C)(CN(C(=O)c3ccc([N+](=O)[O-])cc3)C1)C2=O	6	87	30	29	1	-3
C/C(=N\NC(=O)c1cc(Cl)ccc1O)c1ccc(Br)s1	-9	103	0	-18	1	-3
CCCCn1c(=O)c(-c2ccccc2)c(O)c2ccccc21	5	104	3	-4	0	-4
C=CCn1c(SCc2cc([N+](=O)[O-])cc3c2OCOC3)nc2cc(C(=O)O)ccc2c1=O	-2	93	-4	14	0	1
Cc1ccccc1CSCC(=O)NCc1ccco1	-7	111	13	-5	0	x
COc1ccc(-c2nn(-c3ccccc3)cc2CNC(=O)c2cccc([N+](=O)[O-])c2)cc1	0	101	6	66*	0	0
CC(C)C(NC(=O)c1ccco1)C(=O)NCC(c1ccco1)N(C)C (stereo unspecified)	-10	94	11	-10	-1	16*
Cc1ccc(C)c(S(=O)(=O)NCc2ccc3c(c2)OCO3)c1	-2	104	-14	2	0	-3
Fc1ccc(Nc2nc(N/N=C/c3ccco3)nc(N3CCCCC3)n2)cc1	-7	99	19	60*	-1	1
CC(C)CN1C(=O)C(NC(=O)C2CC2)(C(F)(F)F)C2=C1CC(C)(C)CC2=O (stereo unspecified)	6	105	4	19	0	-4
CC1CC(C)CN(S(=O)(=O)c2cc3c4c(c2)CCN4C(=O)CC3)C1 (stereo unspecified)	25*	96	19	2	1	0
COc1ccc(CCC(C)NC2C3CC4CC(C3)CC2C4)cc1 (stereo unspecified)	-2	x	43	11	0	16*
CSc1nc(C)c(CCOCc2ccccc2)c(=O)[nH]1	-2	96	-2	13	-2	0
COc1ccccc1/C=C/C(=O)OCCCN(C)C	1	92	23	66*	0	-2
Cn1cc(C(=O)N/N=C/c2c(O)ccc3ccccc23)ccc1=O	-22	108	4	37	88*	-5
COc1ccc(C2CC3(O)NC(=O)C(C#N)(C3C)C2(C#N)C#N)cc1 (stereo unspecified)	-2	100	14	-23	0	-2
O=S(=O)(NCc1ccccc1)c1ccc2ccccc2c1	-3	119	3	21	0	1
O=C(c1cc(Sc2ccc(Cl)cc2)nc2ccccc12)N1CCN(c2ccccn2)CC1	6	88	x	x	x	-2
CCN1C(=O)/C(=C\c2cn(-c3ccccc3)nc2-c2cccnc2)SC1=S	36*	x	43	1	-1	-1
C/C(=N\NC(=O)c1ccc(Cl)cc1)c1ccccn1	1	84	-33	61*	-5	3
CCC(=O)c1ccc(N2CCN(C(=O)c3ccccc3F)CC2)c(F)c1	3	92	11	-6	0	-2
Cc1cccc2cc(CN(Cc3ccc(F)cc3)Cc3nnnn3C3CCCC3)c(=O)[nH]c12	-8	116	20	56*	0	-3

Screening results from PubChem BioAssay.
